This is a sample that favours compounds with a hit; in the whole collection about 2% have one here.
XiGFP reactiv = reactivates the inactive X chromosome in mouse fibroblasts. XiGFP mouse fibroblasts, % GFP-positive cells imaging, 3 d; cells co-treated with 5-aza-dC sensitizer; scaled so ellipticine positive control = 100%. activation, % at 7.58 µM. hit rate 0.055% among 360,000;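 active = mean normalized replicate activation at least 10% and every replicate at or above 10%; inconclusive = only one of the two criteria met; inactive = mean below 10% and not all replicates reach 10%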
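System: 68-5-11 XiGFP fibroblast line | Buffer or medium: DMEM containing 5-aza-dC | Compound: Single point | Times: Compounds 3 days, fix/stain 15 min at room temperature | Benchmarks: Positive control ellipticine, 6 µM final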
TWEAK-Fn14 inh = TWEAK-Fn14 signaling inhibition; TWEAK-stimulated Fn14 reporter cells, luciferase luminescence, 8 h; inhibition, % at 10 µM; hit rate 2% among 360,000; in the data active = inhibition above about 50%
CaV13 FRET inh = Primary screen for inhibitors of IQ motif and Ca2+-dependent inactivation inhibitor domain binding in CACNA1D, Förster resonance energy transfer in living cells, …; HEK cells, CFP/YFP FRET ICDI-IQ, plate reader, 10 min; percent FRET-ratio fall versus neutral wells; inhibition, % at 12.3 µM; hit rate 0.098% among 340,000; AID 743397;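 active = mean replicate inhibition of at least 30% and at least 1% of replicates passing that level; inconclusive = only one of the two criteria is met; inactive = neither criterion is met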
LGR2 antag = blocks bursicon-induced cAMP signaling via Drosophila LGR2 | HEK293 LGR2, CRE-luciferase, bursicon-stimulated, 4 h | inhibition, % at 9.99 µM | hit rate 0.35% among 380,000;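 active = drop in luminescence signal, shown as inhibition above about 50% in the replicate tests, limit read from the data, passing the limit was not always enough; inconclusive = probably only some replicates passing the limit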;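 note: agonist challenge used bursicon conditioned medium at about half maximal strength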
TROY signal inh = blocks TROY-dependent signaling in reporter cells; Q293 LMP1-TROYcd NF-kB luciferase reporter, 4 h; inhibition, % at 10 µM; hit rate 0.98% among 360,000; AID 1347056;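 active = compounds whose plate-normalised and pattern-corrected inhibition of the luciferase reporter signal at the single screening dose is 50% or more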
Hits are given with their value; – = inactive; ? = inconclusive; · = not tested or not shown.

SMILES	XiGFP reactiv	TWEAK-Fn14 inh	CaV13 FRET inh	LGR2 antag	TROY signal inh
CC1=C2C(=O)C3C(CC=C4CC(O)CCC43C)C2CCC12OC1CC(C)CNC1C2C (stereo not drawn)	–	97	–	–	–
O=c1[nH]c2ccccc2n1C1CCN(C(CCc2ccccc2)c2nnnn2Cc2ccccc2)CC1 (stereo not drawn)	–	94	–	99	71
O=C(Cc1cccnc1)N1CCCCN2[C@H](CO)[C@@H](c3ccc(/C=C/c4ccccc4)cc3)[C@@H]2C1	–	·	·	–	·
CCOc1ccccc1OCC(=O)Nc1ccc(Cl)cc1C(=O)c1ccccc1	–	–	–	–	–
C=CCN1[C@@H]2CN(C(=O)NC(C)C)C[C@H]1C2c1ccccc1 (stereo partly drawn)	–	·	·	·	·
C[C@H]1CCC[C@H](O)CCCCCc2cc(O)cc(O)c2C(=O)O1	–	–	–	–	–
O=C1NC(=O)C(=Cc2ccc(-c3ccc(Cl)cc3)o2)C(=O)N1	·	80	·	·	56
COc1ccc(CC2C(=O)N(c3ccccc3)C(=O)N(c3ccccc3)C2=O)c(OC)c1	·	–	–	·	–
CSCCC(c1nnnn1C1CCCCC1)N1CCC(n2c(=O)[nH]c3ccccc32)CC1 (stereo not drawn)	–	–	–	–	–
COCCN1C(=O)/C(=C/c2c(OC)cc(OC)cc2OC)C(=O)N(c2ccccc2)C1=O	–	70	–	–	–
CCN(CC)C(=O)Cn1cc(/C=C2\C(=O)NC(=O)N(c3ccccc3F)C2=O)c2ccccc21	–	66	–	–	–
O=c1[nH]c(O)c(/C=C2/C=CC(c3cc(Cl)ccc3Cl)=N2)c(=O)[nH]1	–	–	–	–	85
CCC(C)(O)C(=O)OC1C(=O)OC2CC3C(C)=CC(O)C(O)C3(C)C3C4(O)OCC23C1C(C)C4O (stereo not drawn)	·	92	·	–	–
O=C1C(=O)c2ccccc2-c2ccccc21	?	107	–	104	83
CCN(CCCl)c1cc(CN(C)C)cc(NC(=O)c2ccc(C(=O)Nc3cc(CN(C)C)cc(N(CC)CCCl)c3)cc2)c1	–	99	–	95	54
CSCCC(c1nnnn1-c1c(C)cccc1C)N1CCC(n2c(=O)[nH]c3ccccc32)CC1 (stereo not drawn)	–	–	–	93	–
CC(C)NC(=O)N1C[C@@H]2C(c3ccccc3)[C@H](C1)N2CC1CC1 (stereo partly drawn)	–	·	·	·	·
CC(=O)O[C@H]1[C@H]2O[C@]23[C@@H]2CC[C@]4(O)C[C@@H](O)CC[C@]4(C)C2CC[C@]3(C)[C@H]1c1ccc(=O)oc1 (stereo partly drawn)	·	83	·	·	56
Cc1ccc(C(=O)C2CN3CCC2CC3)cc1 (stereo not drawn)	·	84	·	·	·
O=C(Nc1ccc(OC(=O)N2CCCC2)cc1)N1CCOCC1	·	–	–	–	–
COc1ccc(-c2ccc([C@@H]3[C@H](CO)N4CCCCN(C(=O)Cc5ccccc5)C[C@@H]34)cc2)cc1	–	·	·	–	·
N#Cc1cccc(-c2ccc([C@H]3[C@H]4CN(C(=O)Cc5ccncc5)CCCCN4[C@H]3CO)cc2)c1	–	·	·	–	·
CC1=CC(C)CC(C)OC(=O)CC(c2ccc(O)cc2)NC(=O)C(Cc2c(Br)[nH]c3ccccc23)N(C)C(=O)C(C)NC(=O)C(C)C1 (stereo not drawn)	–	–	–	82	70
CCCCCn1c(=O)c(C(=O)Nc2ccccc2S(N)(=O)=O)c(O)c2ccccc21	–	59	–	–	–
COc1ccccc1OCC(=O)Nc1ccc(Cl)cc1C(=O)c1ccccc1	·	107	–	–	–
SMILES	XiGFP reactiv	TWEAK-Fn14 inh	CaV13 FRET inh	LGR2 antag	TROY signal inh
C[C@H]1CCC/C=C/C2C[C@H](O)CC2[C@H](O)/C=C/C(=O)O1 (stereo partly drawn)	·	57	·	·	–
CC(=O)N1C2CN(C)CC1C2c1ccc(Br)cc1 (stereo not drawn)	–	·	·	·	·
COC(=O)[C@@H]1[C@@H](CO)[C@@H]2Cn3c(ccc(-c4ccc(F)cc4)c3=O)[C@H]1N2Cc1ccccc1	–	·	·	–	·
N#Cc1cccc(-c2ccc([C@@H]3[C@@H](CO)N4CCCCN(C(=O)Cc5ccccc5)C[C@@H]34)cc2)c1	–	·	·	–	·
CCCCn1c(=O)c(C(=O)NCc2ccccc2)c(O)c2ccccc21	–	–	–	–	–
CCCCn1c(=O)c(C(=O)NCc2ccncc2)c(O)c2ccccc21	·	56	–	·	–
COc1ccc(CC2C(=O)NC(C)C(=O)N(C)C3C(=O)N(C)C(Cc4ccc(O)c(c4)Oc4ccc(cc4)C3O)C(=O)NC(C)C(=O)NC(C)C(=O)N2C)cc1 (stereo not drawn)	–	102	–	99	87
O=c1[nH]c2ccccc2n1C1CCN(C(c2ccccc2OC(F)(F)F)c2nnnn2Cc2ccccc2)CC1 (stereo not drawn)	–	61	–	61	61
C[C@]12CC[C@H](O)CC1=CCC1C2CC[C@@]2(C)C1C[C@@H]1CC(=O)O[C@@H]12 (stereo partly drawn)	–	–	–	–	–
C[C@H]1CN([C@@H](C)CO)C(=O)CCCn2cc(nn2)CO[C@H]1CN(C)C(=O)Oc1cccc2ccccc12	–	·	·	–	·
COC(=O)[C@@H]1[C@@H](CO)[C@@H]2Cn3c(ccc(-c4cccc(OC)c4)c3=O)[C@H]1N2C(=O)c1cnccn1	–	·	·	–	·
C[C@]12CC[C@H]3C(CCC4(O)CC(O)CC[C@]34C=O)C1=CC[C@H]2c1ccc(=O)oc1 (stereo partly drawn)	–	–	–	–	–
CC=Cc1ccc2n(c1=O)C[C@H]1[C@H](CO)[C@@H](C(=O)O)[C@@H]2N1S(=O)(=O)c1ccccc1F (mixture of isomers)	–	·	·	–	·
O=C(Nc1ccc(OC(=O)N2CCCCC2)cc1)N1CCOCC1	–	94	–	–	85
CC1CCC/C=C/C2CC(O)CC2C(O)/C=C/C(=O)O1 (stereo not drawn)	·	76	–	·	–
O=C(Cc1ccccc1)N1C[C@@H]2[C@H](c3ccccc31)[C@@H](CO)N2Cc1ccccc1	–	·	·	–	·
COC(=O)[C@H]1N[C@H]2c3ccc(C4=CCCC4)c(=O)n3C[C@H]2[C@@H]1CO	–	·	·	–	·
O=c1[nH]c2ccccc2n1C1CCN(C(CCc2ccccc2)c2nnnn2C2CCCCC2)CC1 (stereo not drawn)	–	69	–	94	53
COc1cc2cc(C(=O)N3CC(COS(C)(=O)=O)c4ccc(O)cc43)[nH]c2c(OC)c1OC (stereo not drawn)	·	108	·	·	72
CCN(CC)C(=O)c1ccc(NC(=O)c2cccc(C(F)(F)F)c2)cc1	–	–	–	–	–
